Experiments:
Rattus norvegicus [1] = test: In vivo adrenals distribution of [11C]-labeled compound in Fisher rat 10 min after injection via caudal vein along with 18 ug of unlabeled estradiol.; type: ADME, organism-based, Adrenal gland; details: iv
Summary of the method: (§1)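 Immature female Fisher rats, 3-4 weeks old, about 50 g. Tracer was HPLC-purified, dried, redissolved in ethanol and diluted in saline. […] Animals were killed by cardiac puncture at 10 min and tissues counted. Values are % injected dose/g normalized to 100 g body weight, mean ± SD of five rats. Rats were paired (with/without carrier) and compared by paired Student's t test.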

Rattus norvegicus [2] = test: In vivo adrenals distribution of [11C]-labeled compound in Fisher rat 10 min after injection via caudal vein.; type: ADME, organism-based, Adrenal gland; details: iv; summary of the method: as §1
Rattus norvegicus [3] = species on record: Rattus norvegicus; test: (§2) Tissue to blood ratio 10 min after injection of compound; type: functional
Summary of the method: (§3)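 Immature female Fisher rats, about 50 g. […] Rats were killed at 10 min and tissue and blood radioactivity counted. Results are tissue-to-blood ratios, mean ± SD of five rats, compared between paired animals by paired Student's t test (p < 0.05 significant).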

Rattus norvegicus [4] = test: In vivo lung distribution of [11C]-labeled compound in Fisher rat 10 min after injection via caudal vein along with 18 ug of unlabeled estradiol.; type: ADME, organism-based; details: iv; summary of the method: as §1
Rattus norvegicus [5] = test: In vivo liver distribution of [11C]-labeled compound in Fisher rat 10 min after injection via caudal vein along with 18 ug of unlabeled estradiol.; type: ADME, organism-based; details: iv; summary of the method: as §1
Rattus norvegicus [6] = test: In vivo lung distribution of [11C]-labeled compound in Fisher rat 10 min after injection via caudal vein.; type: ADME, organism-based; details: iv; summary of the method: as §1
Rattus norvegicus [7] = species on record: Rattus norvegicus; test: as §2; type: functional; summary of the method: as §3; remark: listed apart in the source
Rattus norvegicus [8] = species on record: Rattus norvegicus; test: as §2; type: functional; summary of the method: as §3; remark: listed apart in the source
Rattus norvegicus [9] = species on record: Rattus norvegicus; test: (§4) Tissue to blood ratio 10 min after injection of compound & Estradiol; type: functional; summary of the method: as §3
Rattus norvegicus [10] = species on record: Rattus norvegicus; test: as §4; type: functional; summary of the method: as §3; remark: listed apart in the source
Rattus norvegicus [11] = test: In vivo blood distribution of [11C]-labeled compound in Fisher rat 10 min after injection via caudal vein along with 18 ug of unlabeled estradiol.; type: ADME, organism-based; details: iv; summary of the method: as §1
Rattus norvegicus [12] = test: In vivo blood distribution of [11C]-labeled compound in Fisher rat 10 min after injection via caudal vein.; type: ADME, organism-based; details: iv; summary of the method: as §1
Rattus norvegicus [13] = test: In vivo uterus distribution of [11C]-labeled compound in Fisher rat 10 min after injection via caudal vein along with 18 ug of unlabeled estradiol.; type: ADME, organism-based; details: iv; summary of the method: as §1
Rattus norvegicus [14] = test: In vivo uterus distribution of [11C]-labeled compound in Fisher rat 10 min after injection via caudal vein.; type: ADME, organism-based; details: iv; summary of the method: as §1
Rattus norvegicus [15] = species on record: Rattus norvegicus; test: as §2; type: functional; summary of the method: as §3; remark: listed apart in the source
Rattus norvegicus [16] = test: In vivo muscle distribution of [11C]-labeled compound in Fisher rat 10 min after injection via caudal vein along with 18 ug of unlabeled estradiol.; type: ADME, organism-based, Muscle tissue; details: iv; summary of the method: as §1
Rattus norvegicus [17] = species on record: Rattus norvegicus; test: as §2; type: functional; summary of the method: as §3; remark: listed apart in the source
Rattus norvegicus [18] = test: In vivo muscle distribution of [11C]-labeled compound in Fisher rat 10 min after injection via caudal vein.; type: ADME, organism-based, Muscle tissue; details: iv; summary of the method: as §1
Rattus norvegicus [19] = species on record: Rattus norvegicus; test: as §4; type: functional; summary of the method: as §3; remark: listed apart in the source
Rattus norvegicus [20] = species on record: Rattus norvegicus; test: as §4; type: functional; summary of the method: as §3; remark: listed apart in the source
Rattus norvegicus [21] = species on record: Rattus norvegicus; test: as §4; type: functional; summary of the method: as §3; remark: listed apart in the source
Rattus norvegicus [22] = species on record: Rattus norvegicus; test: as §4; type: functional; summary of the method: as §3; remark: listed apart in the source
Rattus norvegicus [23] = species on record: Rattus norvegicus; test: as §4; type: functional; summary of the method: as §3; remark: listed apart in the source
Rattus norvegicus [24] = test: In vivo spleen distribution of [11C]-labeled compound in Fisher rat 10 min after injection via caudal vein along with 18 ug of unlabeled estradiol.; type: ADME, organism-based; details: iv; summary of the method: as §1
Rattus norvegicus [25] = test: In vivo spleen distribution of [11C]-labeled compound in Fisher rat 10 min after injection via caudal vein.; type: ADME, organism-based; details: iv; summary of the method: as §1
Rattus norvegicus [26] = species on record: Rattus norvegicus; test: as §2; type: functional; summary of the method: as §3; remark: listed apart in the source
Rattus norvegicus [27] = species on record: Rattus norvegicus; test: as §4; type: functional; summary of the method: as §3; remark: listed apart in the source
Rattus norvegicus [28] = test: In vivo ovaries distribution of [11C]-labeled compound in Fisher rat 10 min after injection via caudal vein along with 18 ug of unlabeled estradiol.; type: ADME, organism-based, Female gonad; details: iv; summary of the method: as §1
Rattus norvegicus [29] = test: In vivo ovaries distribution of [11C]-labeled compound in Fisher rat 10 min after injection via caudal vein.; type: ADME, organism-based, Female gonad; details: iv; summary of the method: as §1
Rattus norvegicus [30] = species on record: Rattus norvegicus; test: as §2; type: functional; summary of the method: as §3; remark: listed apart in the source
Rattus norvegicus [31] = test: In vivo kidneys distribution of [11C]-labeled compound in Fisher rat 10 min after injection via caudal vein along with 18 ug of unlabeled estradiol.; type: ADME, organism-based, Kidney; details: iv; summary of the method: as §1
Rattus norvegicus [32] = test: In vivo kidneys distribution of [11C]-labeled compound in Fisher rat 10 min after injection via caudal vein.; type: ADME, organism-based, Kidney; details: iv; summary of the method: as §1
Rattus norvegicus [33] = species on record: Rattus norvegicus; test: as §2; type: functional; summary of the method: as §3; remark: listed apart in the source
Rattus norvegicus [34] = test: In vivo liver distribution of [11C]-labeled compound in Fisher rat 10 min after injection via caudal vein.; type: ADME, organism-based; details: iv; summary of the method: as §1
Rattus norvegicus [35] = species on record: Rattus norvegicus; test: as §2; type: functional; summary of the method: as §3; remark: listed apart in the source
Rattus norvegicus [36] = species on record: Rattus norvegicus; test: as §4; type: functional; summary of the method: as §3; remark: listed apart in the source
Rattus norvegicus [37] = species on record: Rattus norvegicus; test: as §2; type: functional; summary of the method: as §3; remark: listed apart in the source
Rattus norvegicus [38] = species on record: Rattus norvegicus; test: as §4; type: functional; summary of the method: as §3; remark: listed apart in the source
Rattus norvegicus [39] = species on record: Rattus norvegicus; test: as §2; type: functional; summary of the method: as §3; remark: listed apart in the source
Rattus norvegicus [40] = species on record: Rattus norvegicus; test: as §4; type: functional; summary of the method: as §3; remark: listed apart in the source
Rattus norvegicus [41] = species on record: Rattus norvegicus; test: as §2; type: functional; summary of the method: as §3; remark: listed apart in the source
Rattus norvegicus [42] = species on record: Rattus norvegicus; test: as §4; type: functional; summary of the method: as §3; remark: listed apart in the source
Rattus norvegicus [43] = species on record: Rattus norvegicus; test: as §2; type: functional; summary of the method: as §3; remark: listed apart in the source
Rattus norvegicus [44] = species on record: Rattus norvegicus; test: as §4; type: functional; summary of the method: as §3; remark: listed apart in the source
Rattus norvegicus [45] = species on record: Rattus norvegicus; test: as §2; type: functional; summary of the method: as §3; remark: listed apart in the source
Rattus norvegicus [46] = species on record: Rattus norvegicus; test: as §4; type: functional; summary of the method: as §3; remark: listed apart in the source
Rattus norvegicus [47] = species on record: Rattus norvegicus; test: as §2; type: functional; summary of the method: as §3; remark: listed apart in the source
Rattus norvegicus [48] = species on record: Rattus norvegicus; test: as §4; type: functional; summary of the method: as §3; remark: listed apart in the source

| Compound | Injected dose/g (Rattus norvegicus [1]) | Injected dose/g (Rattus norvegicus [2]) | Injected dose/g (Rattus norvegicus [4]) | Injected dose/g (Rattus norvegicus [5]) | Injected dose/g (Rattus norvegicus [6]) | Injected dose/g (Rattus norvegicus [11]) | Injected dose/g (Rattus norvegicus [12]) | Injected dose/g (Rattus norvegicus [13]) | Injected dose/g (Rattus norvegicus [14]) | Injected dose/g (Rattus norvegicus [16]) | Injected dose/g (Rattus norvegicus [18]) | Injected dose/g (Rattus norvegicus [24]) | Injected dose/g (Rattus norvegicus [25]) | Injected dose/g (Rattus norvegicus [28]) | Injected dose/g (Rattus norvegicus [29]) | Injected dose/g (Rattus norvegicus [31]) | Injected dose/g (Rattus norvegicus [32]) | Injected dose/g (Rattus norvegicus [34]) | other results |
| --- | --- | --- | --- | --- | --- | --- | --- | --- | --- | --- | --- | --- | --- | --- | --- | --- | --- | --- | --- |
| CCOC(=O)NCCOc1ccc(C(CC)C(CC)c2ccc(O)cc2)cc1 (stereo not drawn) | 5.3% | 6.5% | 2.1% | 7.8% | 2.1% | 1.3% | 0.81% | 6.2% | 5% | 1.3% | 1.1% | 1.6% | 2.4% | 3.5% | 2.5% | 5.1% | 2.9% | 8.5% | Tissue/Blood ratio (Rattus norvegicus [3]): 8; Tissue/Blood ratio (Rattus norvegicus [7]): 2.4; Tissue/Blood ratio (Rattus norvegicus [8]): 9; Tissue/Blood ratio (Rattus norvegicus [9]): 9.4; Tissue/Blood ratio (Rattus norvegicus [10]): 2.5; Tissue/Blood ratio (Rattus norvegicus [15]): 6.3; Tissue/Blood ratio (Rattus norvegicus [17]): 1.2; Tissue/Blood ratio (Rattus norvegicus [19]): 2.8; Tissue/Blood ratio (Rattus norvegicus [20]): 5.4; Tissue/Blood ratio (Rattus norvegicus [21]): 3.3; Tissue/Blood ratio (Rattus norvegicus [22]): 1.3; Tissue/Blood ratio (Rattus norvegicus [23]): 3.1; Tissue/Blood ratio (Rattus norvegicus [26]): 2.5; Tissue/Blood ratio (Rattus norvegicus [27]): 1.9; Tissue/Blood ratio (Rattus norvegicus [30]): 3; Tissue/Blood ratio (Rattus norvegicus [33]): 3.7 |
| CCOC(=O)NC1CC[C@H]2[C@@H]3CCc4cc(O)ccc4[C@H]3CC[C@]12C (stereo partly drawn) | 21.6% | 14.3% | 5.1% | 12.8% | 3.1% | 1.3% | 0.9% | 7.8% | 4.5% | 3.2% | 1.6% | 3.6% | 2.3% | 7.4% | 6.5% | 6.1% | 4.2% | 9.4% | Ratio (Rattus norvegicus [35]): 18; Ratio (Rattus norvegicus [36]): 14.9; Ratio (Rattus norvegicus [7]): 3.7; Ratio (Rattus norvegicus [37]): 9.1; Ratio (Rattus norvegicus [38]): 9.1; Ratio (Rattus norvegicus [10]): 3.7; Ratio (Rattus norvegicus [39]): 5.5; Ratio (Rattus norvegicus [40]): 6.2; Ratio (Rattus norvegicus [41]): 1.4; Ratio (Rattus norvegicus [42]): 1.8; Ratio (Rattus norvegicus [43]): 2.8; Ratio (Rattus norvegicus [44]): 2.7; Ratio (Rattus norvegicus [45]): 9.4; Ratio (Rattus norvegicus [46]): 6; Ratio (Rattus norvegicus [47]): 4.8; Ratio (Rattus norvegicus [48]): 4.3 |

— ChEMBL document CHEMBL1122634 (J Med Chem, 1984)
